LANA DNA inh = inhibitors of KSHV C-LANA binding to DNA, primary screen, biochemical, fluorescence polarization, FAM-LBS DNA, MBP-C-LANA, single point; Kaposi's sarcoma herpesvirus LANA C-terminal domain (residues 932-1162) DNA binding; inhibition, % at 9 µM; hit rate 0.078% among 340,000; AID 504423, 2011;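 active means highest replicate inhibition at or above 60% at 9 µM, even if other replicates fall short; inactive means all replicates below 60% inhibition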;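 further: 0% = neutral control wells and 100% = 4 µM acridine orange control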
Keap1 Nrf2 FP = Keap1-Nrf2 protein-protein interaction inhibitors, primary screen, biochemical, fluorescence polarization, single point | Keap1 Kelch-Nrf2 peptide fluorescence polarization, 1536-well | inhibition, % at 9.4 µM | hit rate 0.15% among 340,000; in the data active means inhibition above about 12%;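 further: human Keap1 Kelch domain with fluorescein labeled Nrf2 9mer peptide probe; 0% = neutral control wells and 100% = peptide positive control; higher means more block of Keap1 binding to Nrf2 peptide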
EBV gp42 block = Epstein-Barr virus gp42 inhibitors, primary screen, biochemical, uHTS, fluorescence polarization. Fluorescence polarization binding assay, mP read-out. inhibition, % (tested at 21.74 µM). hit rate 0.42% among 220,000; in the data active means inhibition above about 50%
T cell HTS = modulators of CD8 T cell-vesicle binding, primary screen, mouse 2C CD8+ T cells, flow cytometry; 2C CD8+ T cell-vesicle binding; active compounds read low; hit rate 0.068% among 330,000; AID 2052, 2009; response (vesicle binding), % at 7 µM;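 active means response, share of CD8 T cells binding vesicles, and their 90th percentile fluorescence all below set limits, cut at about 80% in these data, passing the limit was not always enough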;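 further: values below 100% mean blocked vesicle binding to the CD8+ T cells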
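Material: murine 2C transgenic CD8+ T lymphocytes / Also added: QL9-peptide-loaded Drosophila micro-vesicles bearing Ld, ICAM-1 and B7-1 / Schedule: binding step 1.5 h, 37 °C, antibody labelling 20 min, ice / Signal: flow cytometry, PE anti-B7-1 (FL2) versus Alexa647 anti-CD8 (FL8), PFA-fixed / Evaluation: percent CD8+ FL2 mean versus row control / Benchmarks: naked versus QL9-loaded vesicles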
MEX-5 binding = MEX-5 zinc finger RNA-binding disruptors – biochemical, C. elegans, fluorescence polarization, MLPCN library, primary screen. Zinc finger protein mex-5 (Caenorhabditis elegans), Q9XUB2. MEX-5/FITC-TCR2 RNA binding; active compounds read low. activity score (negative = inhibition of binding), % at 10 µM. hit rate 0.38% among 300,000. AID 1832, 2009;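 active means inhibition past about -25% in most replicates, and total fluorescence under double the plate's negative control median, limit read from the data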;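 further: 0% = DMSO and -100% = 5 µM competing unlabeled TCR2 RNA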
GRK2 aptamer HTS = compounds blocking aptamer binding on GRK2 – biochemical, human GRK2, bead flow cytometry, HTS, primary screen. FAM-aptamer displacement from GRK2. inhibition of aptamer binding, % at 10 µM. hit rate 0.59% among 330,000;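 active means inhibition of aptamer binding above 40%, roughly 3 SD of noise, on plates passing a quality check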;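 further: median bead fluorescence of bound FAM aptamer so fluorescent compounds give negative values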
Target sequence (P25098 whole entry, looked up): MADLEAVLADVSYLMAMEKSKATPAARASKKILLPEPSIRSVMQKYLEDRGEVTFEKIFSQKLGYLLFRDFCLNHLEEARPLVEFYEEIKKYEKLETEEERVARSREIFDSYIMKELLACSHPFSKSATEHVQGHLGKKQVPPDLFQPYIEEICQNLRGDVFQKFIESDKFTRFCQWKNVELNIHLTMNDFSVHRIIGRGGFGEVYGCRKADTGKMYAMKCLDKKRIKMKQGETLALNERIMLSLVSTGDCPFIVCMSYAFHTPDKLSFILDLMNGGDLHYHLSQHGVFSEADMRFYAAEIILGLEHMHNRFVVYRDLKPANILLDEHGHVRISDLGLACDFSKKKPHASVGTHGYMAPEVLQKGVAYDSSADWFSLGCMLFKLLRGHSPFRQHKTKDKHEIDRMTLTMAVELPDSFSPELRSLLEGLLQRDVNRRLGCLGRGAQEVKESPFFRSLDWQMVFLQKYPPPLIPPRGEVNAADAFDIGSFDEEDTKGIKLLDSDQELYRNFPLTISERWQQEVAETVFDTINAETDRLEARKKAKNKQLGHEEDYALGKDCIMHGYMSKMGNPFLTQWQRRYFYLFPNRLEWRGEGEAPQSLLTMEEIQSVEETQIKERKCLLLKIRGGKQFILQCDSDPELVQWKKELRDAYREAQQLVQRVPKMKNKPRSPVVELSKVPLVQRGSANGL
GRK2 inh confirm = GRK2 aptamer-displacing inhibitors, retest, confirmation, biochemical, cherry pick 1, bead flow cytometry; aptamer displacement, % at 10 µM; bead-bound GRK2, FAM-aptamer displacement; shares compounds with GRK2 aptamer HTS; hit rate 4% among 2,000;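 active means aptamer displacement above 40%, near three times the noise of non-fluorescent compounds, on plates passing quality checks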;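 further: negative values mostly reflect intrinsic compound fluorescence rather than true enhancement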
Aptamer quench SP = quenches fluorescent RNA aptamer, GRK2 hit artifact; 2,000 tested, under 10 active; fluorescence response (% of DMSO), % at 10 µM; Carboxyfluorescein RNA aptamer on beads, flow cytometry quenching; active compounds read low; shares compounds with GRK2 aptamer HTS;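 active means compounds that quench the bead-bound fluorescent RNA probe, cutting fluorescence to under half of the solvent control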;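 further: counterscreen run without GRK2 so only probe quenching by compound is measured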
GRK2 confirm 2 = GRK2 aptamer-displacing inhibitors, hit retest, confirmation, biochemical, cherry pick 2, bead flow cytometry; shares compounds with GRK2 aptamer HTS; bead-bound GRK2, FAM-aptamer displacement; inhibition of aptamer binding, % at 10 µM; 360 tested, under 10 active;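 active means inhibition of aptamer binding above 40%, about triple the noise seen with nonglowing compounds, on plates passing quality control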;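 further: negative values mostly come from compounds that fluoresce themselves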
FAM quench CP2 = quenches fluorescent RNA aptamer, GRK2 hit artifact; shares compounds with GRK2 aptamer HTS; carboxyfluorescein RNA aptamer beads, flow cytometry quenching; active compounds read low; fluorescence response vs DMSO, % at 10 µM; 360 tested, under 10 active;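 active means response vs DMSO under 50%, meaning signal dropped by over half, treated as fluorescence quencher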;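 further: labelled aptamer on streptavidin beads without GRK2 as a quench counter-screen; 100% = bead fluorescence of DMSO wells and lower means quenching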
An asterisk follows results filed as active. Shown are actives, neighbours in structure and some others; about 1.3% of the full set was active somewhere.

CC(=O)COC(=O)c1cccc(N2C(=O)C3C4C=CC(C4)C3C2=O)c1 (stereo unspecified) was read as LANA DNA inh 0.3, Keap1 Nrf2 FP -1.8, EBV gp42 block -19.4, T cell HTS 136.0, MEX-5 binding 1.4, GRK2 aptamer HTS 80.0*, GRK2 inh confirm 2.0 and Aptamer quench SP 103.6.
Cc1ccc(NC(=O)c2ncn[nH]2)cc1 was read as LANA DNA inh -0.2, Keap1 Nrf2 FP -4.4, EBV gp42 block -1.8, T cell HTS 202.0, MEX-5 binding 2.0 and GRK2 aptamer HTS 5.0.
Screening COc1ccc(-c2nnc(C(C)Nc3cccc(C(=O)NC4CC4)c3)o2)cc1 (stereo unspecified) returned LANA DNA inh -0.2, Keap1 Nrf2 FP -3.0, T cell HTS 416.9, GRK2 aptamer HTS 11.0, GRK2 inh confirm 1.9 and Aptamer quench SP 100.5.
`OCCNc1nc(OCC(F)(F)F)nc(N2CCN(C34CC5CC(CC(C5)C3)C4)CC2)n1` gave LANA DNA inh -0.3, Keap1 Nrf2 FP -5.5, EBV gp42 block -13.3, T cell HTS 223.8, MEX-5 binding -0.4 and GRK2 aptamer HTS 0.0.
For O=C(COC(=O)Cc1ccc(Cl)cc1)NCc1ccco1 the results were LANA DNA inh 8.2, Keap1 Nrf2 FP -1.2, T cell HTS 534.9, GRK2 aptamer HTS 59.0*, GRK2 inh confirm 32.8 and Aptamer quench SP 98.2.
Screening CCOC(=O)N1CCC(NC(=O)C2CCCN(Cc3nc(-c4ccc(CC)cc4)oc3C)C2)CC1 (stereo unspecified) returned LANA DNA inh -0.1, Keap1 Nrf2 FP -3.0, T cell HTS 250.2, MEX-5 binding 3.5 and GRK2 aptamer HTS 0.0.
`O=C(NCCc1ccc(F)cc1)c1coc(=O)c(Br)c1` gave LANA DNA inh -0.1, Keap1 Nrf2 FP 3.7, T cell HTS 231.0, MEX-5 binding -2.9 and GRK2 aptamer HTS 2.0.
`CC(Nc1cccc(C(=O)NC2CC2)c1)c1nnc(-c2ccccc2)o1` (stereo unspecified) gave LANA DNA inh 1.7, Keap1 Nrf2 FP -3.9, T cell HTS 224.6, GRK2 aptamer HTS 4.0, GRK2 inh confirm 0.2 and Aptamer quench SP 97.0.
COc1ccc(-c2cccc(C3CC=CC4C3C(=O)N(Cc3ccccc3)C4c3ccc4ccccc4c3)c2)cc1 (stereo unspecified) was read as LANA DNA inh -0.1, Keap1 Nrf2 FP -5.4, EBV gp42 block -17.1, T cell HTS 230.1, MEX-5 binding 0.6 and GRK2 aptamer HTS 2.0.
Screening O=C1CC(c2ccccc2)CC2=C1C(c1ccccn1)Nc1ccccc1N2 (stereo unspecified) returned LANA DNA inh 1.1, Keap1 Nrf2 FP -1.1, EBV gp42 block -8.9, T cell HTS 450.0, MEX-5 binding -1.0 and GRK2 aptamer HTS 0.0.
For O=C(Cc1ccc(Cl)cc1)Nc1cccc2ncccc12 the results were LANA DNA inh -1.8, Keap1 Nrf2 FP -6.7, EBV gp42 block -10.7, T cell HTS 263.6, MEX-5 binding 0.7 and GRK2 aptamer HTS 0.0.
For Fc1cccc(Nc2c3c(nc4ccccc24)CCC3)c1 the results were LANA DNA inh -2.2, Keap1 Nrf2 FP -4.8, T cell HTS 305.5, MEX-5 binding -2.7, GRK2 aptamer HTS 0.0, GRK2 confirm 2 0.7 and FAM quench CP2 100.0.
`Cc1cc(Br)c2c(c1)C1(OCCO1)C(=O)N2` gave LANA DNA inh 0.2, Keap1 Nrf2 FP -8.1, T cell HTS 544.5, MEX-5 binding 0.5 and GRK2 aptamer HTS 0.0.
For CSCC[C@H](NC(=O)COc1ccc(Cl)cc1)c1nc2ccccc2[nH]1 the results were LANA DNA inh 0.3, Keap1 Nrf2 FP -3.2, EBV gp42 block -9.6, T cell HTS 157.0, MEX-5 binding -2.3, GRK2 aptamer HTS 98.0*, GRK2 inh confirm 0.8 and Aptamer quench SP 93.8.
For Cc1ccc2cc3c(nc2c1)N(c1ccccc1)CC3 the results were LANA DNA inh -1.5, Keap1 Nrf2 FP 2.1, EBV gp42 block 4.5, T cell HTS 643.4, MEX-5 binding 2.8 and GRK2 aptamer HTS 0.0.
For O=C(COc1coc(CN2CCCc3ccccc32)cc1=O)Nc1ccc([N+](=O)[O-])cc1 the results were LANA DNA inh -0.5, Keap1 Nrf2 FP -0.4, T cell HTS 267.5, MEX-5 binding -1.5, GRK2 aptamer HTS 62.0*, GRK2 inh confirm -5.1 and Aptamer quench SP 99.9.
For COC(=O)c1c(C)nc(C)c(C(=O)OC)c1-c1ccc(OC)c(OC)c1 the results were LANA DNA inh -1.4, Keap1 Nrf2 FP 1.1, EBV gp42 block 1.4, T cell HTS 492.2, MEX-5 binding 3.1, GRK2 aptamer HTS 54.0*, GRK2 inh confirm -3.8 and Aptamer quench SP 99.5.
For CN(Cc1ccccc1)C(=O)CCS(=O)(=O)c1ccc2c(c1)NC(=O)CS2 the results were LANA DNA inh -0.3, Keap1 Nrf2 FP 4.5, T cell HTS 256.9, MEX-5 binding -0.2, GRK2 aptamer HTS 5.0, GRK2 confirm 2 5.3 and FAM quench CP2 100.0.
For Cc1ccc(C(=O)Nc2cccc(C(=O)NCc3ccccc3)c2)o1 the results were LANA DNA inh -1.1, Keap1 Nrf2 FP -2.2, EBV gp42 block -3.0, MEX-5 binding -0.6, GRK2 aptamer HTS 0.0, GRK2 inh confirm -21.3 and Aptamer quench SP 98.4.
`Cc1ccc(S(=O)(=O)c2nc(S(=O)(=O)c3ccc(C)cc3)c(N3CCN(CCO)CC3)s2)cc1` gave LANA DNA inh 10.3, Keap1 Nrf2 FP 0.9, T cell HTS 710.8, MEX-5 binding -0.6, GRK2 aptamer HTS 0.0, GRK2 inh confirm -3.0 and Aptamer quench SP 97.1.
`CCN(CC)c1ccc(NC(=O)c2nc3nc(C)cc(C(F)F)n3n2)cc1` gave LANA DNA inh -0.3, Keap1 Nrf2 FP 3.2, EBV gp42 block -4.8, T cell HTS 595.7, MEX-5 binding -0.8, GRK2 aptamer HTS 48.0*, GRK2 inh confirm -0.1 and Aptamer quench SP 93.0.
